Data set [1] has as its system Mus musculus. The experiment in a line: Improvement in lipid profile in C57BL/6-Lep^ob (ob/ob) mouse assessed as triglyceride level at 20 mg/kg, po dosed once daily for 25 days (reference value: 90.9 +/- 5.5 mg/dl). The data set is classed as functional. The note with it: time 25 day.
Data set [2] is described as follows: Protein binding in mouse plasma. Format: ADME, cell-free. Conditions: read-out: PPB.
The nature of data set [3]: Clearance in mouse at 1 mg/kg, iv. Format: ADME, organism-based. Conditions: in vivo.
Data set [4] can be described thus: Half life in mouse at 1 mg/kg, iv. The note with it: in vivo. The data set is classed as ADME, organism-based.
The nature of data set [5]: In-vivo inhibition of 11beta-HSD1 activity in C57BL/6 mouse epididymal fat assessed as reduction in cortisone to-cortisol conversion at 30 mg/kg, po measured after 6 hrs by ELISA. The data set is classed as functional. The note with it: C57BL/6, Epididymal fat pad. In outline: (§1)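 Male C57BL/6 mice dosed orally once at 3, 10 or 30 mg/kg in sterile water containing 0.5% methylcellulose and 1% Tween80, then sacrificed at 2 or 6 h. Liver and epididymal fat pads incubated ex vivo in culture medium containing cortisone. Cortisol formed was measured by ELISA and reported as % inhibition versus vehicle.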
Background: In an ELISA, binding on a coated surface is turned into a signal by an enzyme label.

Data set [6] in a line: Drug level in mouse brain at 10 mg/kg, po measured after 2 hrs post dose. Format: ADME, organism-based. The note with it: in vivo. In outline: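 C57BL/6 mice given a single oral 10 mg/kg dose in 0.5% methylcellulose plus 1% Tween80. Sacrifice at 2 h post-dose, with collection of brain, liver, adipose and plasma. Compound concentration expressed as nmol/g, along with tissue/plasma ratio.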

The nature of data set [7]: Toxicity in female dog during 4-week repeated once daily oral-dose toxicity study. The note with it: in vivo, time 4 weeks. The arrangement: species or system Canis lupus familiaris. In outline: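 Dogs of both sexes were dosed orally once daily for 4 weeks at 25, 100 and 400 mg/kg. Toxicity was assessed and the NOAEL determined.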
A short description of data set [8]: Half life in dog at 0.5 mg/kg, iv. The data set is classed as ADME, organism-based, Canis lupus familiaris. The note with it: in vivo.
A short description of data set [9]: Ratio of drug level in adipose tissue to plasma of mouse at 10 mg/kg, po measured after 2 hrs post dose. The data set is classed as ADME, organism-based. The method, boiled down:
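C57BL/6 mice received a single oral dose of 10 mg/kg in 0.5% methylcellulose/1% Tween80. Animals were sacrificed 2 h post-dose. Compound was measured in brain, liver, adipose and plasma (nmol/g), and tissue/plasma ratios were calculated.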

Data set [10] can be described thus: In-vivo inhibition of 11beta-HSD1 activity in C57BL/6 mouse epididymal fat assessed as reduction in cortisone to-cortisol conversion at 3 mg/kg, po measured after 6 hrs by ELISA. Format: functional. Conditions: C57BL/6, Epididymal fat pad. The method, boiled down:
as §1

Data set [11] in a line: In-vivo inhibition of 11beta-HSD1 activity in C57BL/6 mouse epididymal fat assessed as reduction in cortisone to-cortisol conversion at 10 mg/kg, po measured after 6 hrs by ELISA. Format: functional. The note with it: C57BL/6, Epididymal fat pad. The method, boiled down: as §1
Data set [12] is described as follows: AUC in mouse at 1 mg/kg, iv. The data set is classed as ADME, organism-based. Also on record: dose 1 mg/kg. The note with it: in vivo.
Data set [13] is described as follows: In-vivo inhibition of 11beta-HSD1 activity in C57BL/6 mouse liver assessed as reduction in cortisone to-cortisol conversion at 3 mg/kg, po measured after 6 hrs by ELISA. Format: functional. Conditions: C57BL/6, Liver. In outline:
as §1

A short description of data set [14]: Half life in rat at 1 mg/kg, iv. Format: ADME, organism-based. Conditions: in vivo.
The test system of data set [15] is Mus musculus. The experiment in a line: In-vivo inhibition of 11beta-HSD1 activity in C57BL/6 mouse liver assessed as reduction in cortisone to-cortisol conversion at 3 to 30 mg/kg, po measured after 2 to 6 hrs by ELISA. The data set is classed as functional, organism-based. Conditions: dose 3-30 mg/kg, time 2-6 hrs. The method, boiled down:
as §1

The nature of data set [16]: Metabolic stability in mouse liver microsomes assessed as compound remaining after 30 mins. The note with it: read-out: Stabilty. Format: ADME, Microsome. A general note: Liver microsomes are vesicles of endoplasmic reticulum, rich in cytochrome P450 enzymes.
Data set [17] is described as follows: AUC in rat at 1 mg/kg, iv. Format: ADME, organism-based. The arrangement: dose 1 mg/kg. The note with it: in vivo.
The nature of data set [18]: Ratio of unbound drug level in mouse plasma at 10 mg/kg, po measured after 2 hrs post dose to IC50 for mouse 11beta-HSD1. The data set is classed as ADME, organism-based. The note with it: in vivo.
The target in data set [19] is T1, Mineralocorticoid receptor (Homo sapiens, UniProt P08235).
T1 sequence (P08235 whole entry): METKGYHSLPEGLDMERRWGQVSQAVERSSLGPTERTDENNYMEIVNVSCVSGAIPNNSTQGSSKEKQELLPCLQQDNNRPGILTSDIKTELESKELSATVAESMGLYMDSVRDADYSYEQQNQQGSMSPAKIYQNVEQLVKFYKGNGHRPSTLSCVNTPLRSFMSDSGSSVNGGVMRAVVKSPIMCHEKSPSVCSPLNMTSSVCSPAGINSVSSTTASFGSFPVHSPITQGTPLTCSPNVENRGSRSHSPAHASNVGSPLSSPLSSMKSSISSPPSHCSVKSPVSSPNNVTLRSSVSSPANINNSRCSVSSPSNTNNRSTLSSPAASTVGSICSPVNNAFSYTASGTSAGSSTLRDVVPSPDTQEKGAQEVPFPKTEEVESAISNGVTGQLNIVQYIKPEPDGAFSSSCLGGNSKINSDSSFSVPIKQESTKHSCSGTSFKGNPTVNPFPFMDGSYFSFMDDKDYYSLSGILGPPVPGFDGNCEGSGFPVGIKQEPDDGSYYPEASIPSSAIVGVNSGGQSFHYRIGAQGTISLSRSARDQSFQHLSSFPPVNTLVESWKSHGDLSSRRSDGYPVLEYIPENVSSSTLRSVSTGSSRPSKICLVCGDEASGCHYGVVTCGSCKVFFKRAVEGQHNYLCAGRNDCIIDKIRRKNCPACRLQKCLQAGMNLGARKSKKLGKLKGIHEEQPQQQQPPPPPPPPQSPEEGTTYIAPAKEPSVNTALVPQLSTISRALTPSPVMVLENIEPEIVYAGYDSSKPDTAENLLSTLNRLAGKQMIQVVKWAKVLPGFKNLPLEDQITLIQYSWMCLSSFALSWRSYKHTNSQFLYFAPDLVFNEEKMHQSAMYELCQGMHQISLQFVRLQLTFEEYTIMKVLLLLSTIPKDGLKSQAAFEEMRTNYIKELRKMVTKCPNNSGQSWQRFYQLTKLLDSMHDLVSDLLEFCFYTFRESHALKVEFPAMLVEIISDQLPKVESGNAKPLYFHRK
The experiment in a line: Antagonist activity at mineralocorticoid receptor (unknown origin).

The target of data set [20] is T2, 11-beta-hydroxysteroid dehydrogenase type 2 (Homo sapiens) (UniProt P80365).
T2 sequence (whole entry): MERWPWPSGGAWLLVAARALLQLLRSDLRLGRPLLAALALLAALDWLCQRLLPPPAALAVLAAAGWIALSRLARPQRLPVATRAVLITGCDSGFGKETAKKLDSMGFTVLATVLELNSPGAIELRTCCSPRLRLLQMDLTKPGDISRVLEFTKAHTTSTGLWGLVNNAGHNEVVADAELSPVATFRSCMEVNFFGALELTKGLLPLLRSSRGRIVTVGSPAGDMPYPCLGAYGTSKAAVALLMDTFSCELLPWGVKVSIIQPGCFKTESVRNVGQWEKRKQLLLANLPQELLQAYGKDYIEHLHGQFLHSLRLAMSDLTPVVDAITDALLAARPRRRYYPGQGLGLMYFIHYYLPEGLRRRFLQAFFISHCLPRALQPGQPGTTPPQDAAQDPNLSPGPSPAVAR
Kind of data set: Inhibition of human 11beta-HSD2 expressed in microsomes at 10 uM relative to control. Conditions: Microsome.

The text below walks through data of ChEMBL document CHEMBL4680093 (J Med Chem, 2016).

As usually defined, the clearance is the volume of plasma or blood freed of the substance per unit of time. One may read the half-life as how long it takes for the measured level to halve. As usually defined, the inhibition in vivo is the change of the read-out against control, counted positive when it falls. One may read the NOAEL as the highest dose or exposure tested at which no adverse effect was seen. A word on the Kp: it is the ratio of the level in a tissue or fluid to that in plasma or blood. Usually AUC stands for the area under the concentration-time curve, a measure of exposure. A lower AUC goes with low exposure. As a reminder, the inhibition is the drop in the measured response relative to a control, in per cent. In general, EC50 refers to the concentration that produces a half-maximal response. A low value points to higher potency in that assay. As for `C[C@@H]1CN(c2ccc(S(C)(=O)=O)cc2F)CCN1c1nccc(C(=O)NC2C3CC4CC2CC(O)(C4)C3)n1` (stereo not given in full), the Activity in the data set with Mus musculus [1] was 83.4 mg/dL. The fraction unbound in data set [2] is 0.01. Moreover, the clearance in data set [3] is 7 mL/min/kg. Also, the values for the half-life in data set [4], in data set [8] and in data set [14] were 1.7 h, 4.7 h and 1.8 h, respectively. Further, in data set [5], the inhibition in vivo at 30 mg/kg was found to be 93%. For the same molecule, the Drug uptake in data set [6] was found to be 0.41 nmol/g. In data set [7], this molecule showed a no observed adverse effect level (NOAEL) at 672 h of 400 mg/kg. In addition, the Kp at 2 h in data set [9] turned out to be 0.62. The inhibition in vivo at 3 mg/kg in [10] was 84%; in data set [13] it was 71%. The inhibition in vivo at 10 mg/kg in [11] stood at 93%. Moreover, the area under the curve (AUC) in data set [12] was 2350 ng·h/mL; in data set [17], 1120 ng·h/mL. The inhibition result in the data set with Mus musculus [15] is “Dose-dependent effect”; in [20], 17%. In addition, the remaining at 0.5 h in [16] was found to be 98%. For the same molecule, the Ratio in data set [18] is above 50. In data set [19], this molecule gave an EC50 above 5 µM.
